A short description of series [1]: folding enthalpy; higher = less favourable; fluorescence melt of hairpins on a sequencing array, two-state fit. To be noted: sodium 0.088 M. The gist of the method: (§1)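 Cy3 fluorescence of library hairpins on a sequenced MiSeq flow cell, with annealed Cy3 and quencher oligos, was imaged in 50 mM Na-HEPES pH 8.0, 25 mM NaCl in 2.5 °C steps up to 60 °C. Signals were normalised to pre-quench Cy3 and to control variants. Melting temperature and folding enthalpy came from bootstrapped two-state fits, inverse-variance combined over four replicates. Fitted temperatures were raised by 9.35 °C to match UV melts.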

Series [2] in a line: melting temperature; fluorescence melt of hairpins on a sequencing array, two-state fit, raised by 9.35 °C to match UV melts. To be noted: sodium 0.088 M. In outline: as §1

For GAAGCGGCGAAAGCCTTC (((..(((....)))))), in series [1], the folding enthalpy is -10.2 kcal/mol. Moreover, the Tm in series [2] is 28.5 °C.
As to GAAGCTGGAAACAGCCTC ((.((((....)))).)), in series [1], the folding enthalpy was -13.8 kcal/mol. Also, in series [2], the Tm turned out to be 32.6 °C.
As to GAAGGACGAAAGTCGTTC (((.(((....))).))), the folding enthalpy in series [1] is -37.1 kcal/mol. For the same sequence, in series [2], the Tm stood at 51.9 °C.
In the case of GAAGGACGAAAGTCTTTC (((.(((....))).))), the folding enthalpy in series [1] is -25 kcal/mol. For the same sequence, in series [2], the Tm stood at 46.3 °C.
For the sequence GAAGGAGGAAACCCCTTC (((((.(....).))))), the folding enthalpy in series [1] is -31.3 kcal/mol. Moreover, the Tm in series [2] was 36.9 °C.
Regarding GAAGGAGGAAACTCCTTC (((((((....))))))), the folding enthalpy in series [1] is -33.6 kcal/mol. The Tm in series [2] was 58.3 °C.
As for GAAGGCCGAAAGGCGTTC (((.(((....))).))), the folding enthalpy in series [1] is -26.3 kcal/mol. Further, the Tm in series [2] came out at 57 °C.
With GAAGGCGAAAGCCCCTTC ((((((....)))..))), in series [1], the folding enthalpy was -9.89 kcal/mol. For the same sequence, the Tm in series [2] amounted to 35.1 °C.
Taken in the same sequence, the figures for GAAGGCGAAAGCCCGTTC ((((((....)))..))) were -12 kcal/mol and 27.2 °C.
GAAGGCGAAAGCCGCTTC ((((((....)))..))): in series [1], the folding enthalpy was -13.6 kcal/mol. Also, the Tm in series [2] amounted to 56.2 °C.
Regarding GAAGGCGAAAGCCGGTTC ((((((....)))..))), in series [1], the folding enthalpy was -9.54 kcal/mol. In series [2], the Tm was determined as 43.4 °C.
Taken in the same sequence, the figures for GAAGGCGAAAGCCGTTC ((((((....))).))) were -8.18 kcal/mol and 43 °C.
For GAAGGGACGAAAGTCTTC (((..(((....)))))), in that order: -11.8 kcal/mol and 26.7 °C.
As for GAAGGGGGAAACCCCCTC ((.((((....)))).)), in series [1], the folding enthalpy is -12.7 kcal/mol. The Tm in series [2] is 42.4 °C.
In the case of GAAGGTGGAAACACTTTC (((.(((....))).))), the folding enthalpy in series [1] is -24.9 kcal/mol. For the same sequence, the Tm in series [2] was determined as 38 °C.
GAAGGTGGAAACGCCTTC (((((.(....).))))): in series [1], the folding enthalpy is -31.9 kcal/mol. The Tm in series [2] was determined as 51.9 °C.
For the sequence GAAGTCGGAAACGACCTC ((.((((....)))).)), the folding enthalpy in series [1] was -13.6 kcal/mol. Moreover, in series [2], the Tm is 37.2 °C.
For the sequence GAAGTGAAAACTTC (((((....))))), in series [1], the folding enthalpy is -23.2 kcal/mol. Also, in series [2], the Tm amounted to 43.1 °C.
Turning to GAAGTGGCGAAAGCCTTC (((..(((....)))))), the folding enthalpy in series [1] is -11.4 kcal/mol. For the same sequence, the Tm in series [2] came to 31.4 °C.
For GAAGTTGGAAACAACCTC ((.((((....)))).)), in that order: -15 kcal/mol and 27.4 °C.
As for GAAGTTGGAAACAACTTC (((((((....))))))), in series [1], the folding enthalpy is -41.2 kcal/mol. Moreover, the Tm in series [2] turned out to be 57.3 °C.
Regarding GAAGTTGGAAACAGCTTC ((((.((....)).)))), the folding enthalpy in series [1] is -38.7 kcal/mol. Also, in series [2], the Tm came out at 44.4 °C.
GAATAACCGAAAGGTTTC (((..(((....)))))): in series [1], the folding enthalpy is -15.1 kcal/mol. Moreover, the Tm in series [2] was 25.6 °C.
Turning to GAATAACGAAAGTTTTTC (((.(((....))).))), the folding enthalpy in series [1] was -28.6 kcal/mol. For the same sequence, in series [2], the Tm is 32 °C.
Consider GAATAAGAAATTATTC ((((((....)))))), for which the folding enthalpy in series [1] is -10.4 kcal/mol. The Tm in series [2] is 31.9 °C.
For GAATACGAAAGTAATTC ((((((....))).))), in series [1], the folding enthalpy is -13.6 kcal/mol. Moreover, the Tm in series [2] was found to be 34.1 °C.
Take GAATACGAAAGTATTC ((((((....)))))): the folding enthalpy in series [1] was -34.4 kcal/mol. In addition, the Tm in series [2] came to 55.5 °C.
On to GAATACGGAAACGTGTTC (((.(((....))).))), for which the folding enthalpy in series [1] is -33.2 kcal/mol. The Tm in series [2] came out at 47.1 °C.
On to GAATAGACGAAAGTCTTC (((..(((....)))))), for which the folding enthalpy in series [1] is -11.8 kcal/mol. Further, the Tm in series [2] worked out at 26.1 °C.
GAATAGCGAAAGCTGTTC (((.(((....))).))): the folding enthalpy in series [1] is -39.9 kcal/mol. Moreover, the Tm in series [2] was determined as 51.5 °C.

These data come from the array DNA melting data of Ke et al. (doi:10.1101/2024.01.08.574731).
